Data published in paper PMC3993932 (Molecular Pharmaceutics, 2014).

Experiments:
[1] = In vitro release study by dialysis method; type: physicochemical
Method in brief: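 Micelles, free parent drug, or free prodrug were placed in a 20 kDa MWCO dialysis cassette against 500 mL PBS (20 mM, pH 7.4) at 37 °C. The sink was refreshed at each sampling. Free prodrug was taken from a 6 mM Tween 80/ethanol (1:4) stock and diluted in HEPES saline to a final 100 μM. Cassette contents were sampled over time and quantified by HPLC. Ct/C0 = e^–kt was fitted by nonlinear regression, and t1/2 = 0.693/k.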

[2] = tested on: human pancreatic cancer BxPC-3 cells; test: Cell proliferation assay; type: cell-based; conditions: BXPC-3, 72 h
Method in brief: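 BxPC-3 cells were grown in RPMI with 10% FBS and penicillin/streptomycin at 37 °C under 5% CO2, then seeded in 96-well plates. Stocks were 1 mM (parent drug in PBS, prodrug in DMSO). Cells were exposed to 10–150 nM free or micellar test compound for 72 h. They were then fixed with 1% glutaraldehyde, stained with 0.1% crystal violet and dissolved in 10% acetic acid, with absorbance read at 595 nm. Viability was expressed as % of untreated wells.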

[3] = tested on: cytidine deaminase and cathepsin B; type: in vitro ADME, human; conditions: by 1 h; cathepsin B 5 U/mL, cytidine deaminase 15 μg/mL, pH 6.5, 37 °C
[4] = Pharmacokinetic study in mice bearing BxPC-3 xenografts; type: in vivo
Method in brief: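 Female nude mice carried BxPC-3 subcutaneous xenografts of 100–300 mm3 (3 per group). Mice received iv 25 mg/kg parent-drug equivalent as free drug in PBS, free prodrug in Tween 80/ethanol:PBS (1:4), or micelles. Retro-orbital blood was taken at 3–90 min. Samples were quenched with acetic acid, precipitated with acetonitrile, and analyzed by HPLC with internal standards for prodrug, parent and deaminated metabolite. t1/2, CLT and Vd,ss came from noncompartmental analysis.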

BxPC-3 xenografts = test: Antitumor efficacy study in mice bearing BxPC-3 xenografts; type: in vivo; conditions: iv 10 mg/kg gemcitabine equivalent on days 0, 3, 7, 10
Method in brief: (§1)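 Female athymic nude mice (nu/nu, 5–6 weeks) received subcutaneous BxPC-3 cells (2 × 10^6 in matrigel/RPMI) in each flank. At 50–100 mm3, mice were randomized to untreated, free parent drug in PBS, or micellar prodrug groups (4 per group). Dosing was iv 10 mg/kg parent-drug equivalent on days 0, 3, 7 and 10. Tumor volume was measured by caliper as 1/2 × length × width², and body weight was tracked. Groups were compared by t-test.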

[5] = Body weight of treated mice in the efficacy study; type: in vivo; conditions: iv 10 mg/kg gemcitabine equivalent twice weekly for 2 weeks
Method in brief: as §1

[6] = tested on: tumor cells with wild-type hENT1 and deoxycytidine kinase; conditions: cell culture, tumor cells with wild-type hENT1 and deoxycytidine kinase ref 36; cited from earlier work
[7] = female, athymic nude (nu/nu), mouse, plasma, iv, 25 mg/kg

## Nc1ccn([C@@H]2O[C@H](CO)[C@@H](O)C2(F)F)c(=O)n1 [gemcitabine, 2′,2′-difluorocytidine]
[1]; dialysis
  release half-life (t1/2,release): about 15 min
[1]; dialysis 20 kDa MWCO, PBS pH 7.4, 37 °C, 0.693/k
  t1/2,release: 14.4 min
[1]; dialysis 20 kDa MWCO, PBS pH 7.4, 37 °C, free GemC18 in Tween 80/ethanol
  release rate constant: 2.920 h^–1
[2]
  EC50: 25 nM
[3]
  conversion to dFdU: 80%
[4]; [7]
  AUC: 18.8 µM·h
  Vd: 1.06 ± 0.132 L/kg
[4]; plasma gemcitabine, iv 25 mg/kg, mice
  CLT of gemcitabine: 84.0 ± 4.0 mL/min/kg
BxPC-3 xenografts
  effect on tumor growth: unable to arrest the tumor growth
[5]
  body weight / overt toxicity: no overt toxicity
[6]
  EC50: low nanomolar range
